Screens: PubChem BioAssay, several laboratories
An excerpt weighted towards active compounds, which were near 1.5% of everything screened.
p97 inhibitor: inhibitors of human p97 ATPase, primary screen, biochemical. recombinant p97 ATPase, Kinase-Glo ATP luminescence, 3 h. hit rate 0.42% among 220,000. Transitional endoplasmic reticulum ATPase (Homo sapiens), P55072. AID 1481, 2009. inhibition, % at 8 µM; in the data active = inhibition above about 15%
RBBP9 inh: human RBBP9 inhibitors, primary screen, biochemical, fluorescence polarization, FP-Rh probe, HTS; Serine hydrolase RBBP9 (Homo sapiens), O75884; recombinant RBBP9; inhibition, % at 7.94 µM; hit rate 0.2% among 220,000; AID 1515, 2009;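 active = inhibition above the campaign mean of all tested compounds plus 3 SD, cut at about 14% in these data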
Target sequence (O75884 whole entry, looked up): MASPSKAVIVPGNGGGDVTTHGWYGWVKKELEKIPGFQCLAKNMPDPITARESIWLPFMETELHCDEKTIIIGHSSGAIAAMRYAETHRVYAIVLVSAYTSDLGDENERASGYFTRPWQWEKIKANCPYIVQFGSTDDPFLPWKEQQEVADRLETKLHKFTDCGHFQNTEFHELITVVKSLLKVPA
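Test system: recombinant human RBBP9. Quantity: 2.5 µM RBBP9 dispensing solution, before mixing. Detection: FP readout at 525/598 nm. Reagent: Serine-hydrolase probe FP-Rh, 375 nM pre-mixing. Measure: % inhibition. Control set: DMSO-treated enzyme wells and wells lacking RBBP9. Buffer or medium: Tris-NaCl-Pluronic buffer, pH 8.0. Times: preincubation 30 min plus labeling 45 min at 25 °C.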
PP1 counter: PP1-alpha phosphatase inhibitors, primary screen, counter-screen for PP5 inhibitor project, biochemical, fluorescence, OMFP substrate, single point. Serine/threonine-protein phosphatase PP1-alpha catalytic subunit (Homo sapiens), P62136. purified PP1alpha. inhibition, % at 6.7 µM. hit rate 0.9% among 320,000. AID 2235, 2010;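 active = inhibition above the mean inhibition of all tested compounds plus 3 SD, computed separately for each screening campaign, cut at about 15% in these data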
Target sequence (P62136 whole entry, looked up): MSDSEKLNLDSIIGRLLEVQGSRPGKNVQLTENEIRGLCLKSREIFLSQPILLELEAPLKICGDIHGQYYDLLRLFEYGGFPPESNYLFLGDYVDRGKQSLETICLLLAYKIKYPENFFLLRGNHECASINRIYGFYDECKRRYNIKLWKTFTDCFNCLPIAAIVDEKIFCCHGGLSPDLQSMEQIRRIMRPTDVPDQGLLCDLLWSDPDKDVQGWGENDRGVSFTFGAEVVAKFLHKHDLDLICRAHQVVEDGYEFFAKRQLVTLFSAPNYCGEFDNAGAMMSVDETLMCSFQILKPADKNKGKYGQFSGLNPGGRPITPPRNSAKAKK
Hsp70 act: Hsp70 transcriptional activators, primary screen, cell-based, HeLa, Hsp70 promoter luciferase, luminescence, 10 µM; HeLa Hsp70 promoter luciferase reporter; scaled: vehicle 0, proteasome-inhibitor control 100%; activation, % at 10 µM; hit rate 0.04% among 200,000;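 active = activation above the mean across all tested compounds plus 3 SD, cutoff set per campaign, cut at about 5.5% in these data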
PP5 primary: PP5 phosphatase inhibitors, primary screen, biochemical, fluorescence. inhibition, % at 6.7 µM. AID 1987, 2009. hit rate 0.18% among 320,000. purified PP5c, OMFP substrate fluorescence;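 active = inhibition above the campaign's mean inhibition across all tested compounds plus 3 SD, cut at about 9.5% in these data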
PKD1 inh: inhibitors of human PKD1 kinase, biochemical, fluorescence polarization; Serine/threonine-protein kinase D1 (Homo sapiens), Q15139; PKD1 kinase fluorescence polarization assay; inhibition, % (concentration not given with the values); hit rate 0.056% among 200,000; AID 797, 2007; in the data active = inhibition above about 50%
PP1 inh confirm: PP1 phosphatase inhibitors, confirmation, biochemical, fluorescence, OMFP substrate, triplicate. inhibition, % at 6.7 µM. AID 2358, 2010. hit rate 52% among 1,900. shares compounds with PP1 counter. purified PP1alpha;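 active = mean PP1 inhibition above a set limit taken from the earlier primary screen, cut at about 15% in these data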
PP5 counter: PP5 phosphatase inhibition by PP1 hits, confirmation, counter-screen for PP1 inhibitor project, biochemical, fluorescence, triplicate; shares compounds with PP1 counter; purified PP5c, OMFP fluorescence; inhibition, % at 6.7 µM; hit rate 4% among 1,900; AID 2360, 2010;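 active = mean PP5 inhibition over triplicate wells above about 9.5% taken from the earlier PP1 screen, limit read from the data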
Hits are given with their value; . = inactive; / = no result given.

SMILES	p97 inhibitor	RBBP9 inh	PP1 counter	Hsp70 act	PP5 primary	PKD1 inh	PP1 inh confirm	PP5 counter
CCOC(=O)c1ccc(/C=C2/C=C(c3ccccc3)N(c3ccc(Cl)c(C(=O)O)c3)C2=O)cc1	.	.	20	.	.	.	.	.
CCCCNc1c(-c2ccc(OC)c(SC3CCCCC3)c2)nc2cc(C)ccn12	/	/	.	/	.	/	/	/
COC(=O)c1ccccc1NC(=O)c1ccc(COc2ccccc2)o1	.	.	.	.	.	.	/	/
COc1ccc(-c2nn(-c3ccccc3)cc2C2CC(c3cccs3)=NN2C(=O)CCC(=O)O)cc1 (stereo unspecified)	.	.	.	/	.	/	/	/
Cc1cnc(NC(=O)CSc2nnc3ncccn23)s1	/	/	22	/	.	/	.	.
COc1cccc(CNC(=O)c2ccccc2SCC(=O)N2CCCC2)c1	/	/	26	/	.	/	.	.
Cc1ccccc1Nc1nc(N)nc(COC(=O)CC2CC3CCC2C3)n1 (stereo unspecified)	.	.	.	.	.	.	/	/
CN(Cc1ccccn1)C(=O)C1CCC(=O)N(Cc2cccc(C(F)(F)F)c2)C1 (stereo unspecified)	/	/	.	/	.	/	/	/
Cc1cc(C)nc(N2N=C(C(F)(F)F)CC2=O)n1	.	.	.	/	.	/	/	/
Cc1ccc(NC2c3ncccc3C(=O)N2Cc2cccs2)cc1 (stereo unspecified)	.	.	23.3	.	.	.	20.4	.
CCc1ccc2[nH]c(=O)c(CN(Cc3ccc4c(c3)OCO4)Cc3nnnn3C3CCCC3)cc2c1	.	.	21	.	.	.	.	.
O=c1[nH]nc(CNc2ccc(C(F)(F)F)cc2)c2ccccc12	.	.	.	.	.	.	/	/
CCN1CCN(c2ccc(NC(=O)c3cc(S(=O)(=O)N4CCCC4)ccc3Cl)cc2)CC1	/	/	.	/	.	/	/	/
CCN1C(=O)[C@H]2[C@@H](c3ccc(OC)cc3)N3C(=O)CN(CC4CC4)C(=O)[C@@]3(C)[C@H]2C1=O	/	/	.	/	.	/	/	/
O=S(=O)(c1ccc2c(c1)OCCO2)N1CCN(Cc2ccc3c(c2)OCO3)CC1	.	.	.	.	.	.	/	/
O=C(Nc1ccc(-c2nc3ncccc3o2)cc1)c1ccc(Br)o1	.	.	24.9	.	.	.	.	.
CCOC(=O)c1ccc2c(c1)C1C=CCC1C(C(=O)O)N2 (stereo unspecified)	.	.	30	.	.	.	.	.
O=C(Cn1nc(-c2ccccc2)c2ccccc2c1=O)Nc1ccc(F)cc1	.	.	.	/	.	/	/	/
CCOC(=O)C1=C(O)C(=O)N(Cc2cccnc2)C1c1ccc(C)cc1 (stereo unspecified)	.	.	.	.	.	.	/	/
CCC(C)C(NC(=O)OCc1ccccc1)C(=O)NCC(c1ccccc1)N(C)C (stereo unspecified)	/	/	.	/	.	/	/	/
O=C1C(=O)N(c2cccc(Cl)c2)C(c2ccccc2[N+](=O)[O-])/C1=C(\O)c1ccccc1 (stereo unspecified)	.	.	.	.	.	.	.	.
CCOC(=O)c1ccc(Cl)c(NC(=O)c2ccc(-c3ccccc3)cc2)c1	.	.	.	.	.	.	/	/
COc1ccccc1C(=O)Nc1ccc(OC(C)C(=O)N2CCOCC2)cc1 (stereo unspecified)	/	/	.	/	.	/	/	/
CCCCN(CCCC)CCNC(=O)c1cn(C)c2ccc(S(=O)(=O)N3CCCC3)cc2c1=O	/	/	.	/	.	/	/	/
Nc1cc(OC(=O)c2cccs2)nn1S(=O)(=O)c1ccc(F)cc1	.	.	.	.	.	.	/	/
SMILES	p97 inhibitor	RBBP9 inh	PP1 counter	Hsp70 act	PP5 primary	PKD1 inh	PP1 inh confirm	PP5 counter
O=C(NC1(Cc2ccccc2)CCN(CCc2cccs2)C1=O)c1ccccc1 (stereo unspecified)	/	/	.	/	.	/	/	/
Cc1ccccc1-n1nc(C(=O)O)cc1-c1ccccc1	.	.	36.2	.	.	.	33.2	.
O=C1CC(c2ccccc2)=NN1c1nc(-c2ccccc2)cs1	.	.	20	.	.	.	.	.
CCN1CCN(Cc2ccc(NC(=O)c3cc(NC(=O)C4=NN(c5ccccc5)C(=O)C4)cc(OC)c3)cc2C(F)(F)F)CC1	/	/	17.6	/	.	/	.	.
O=[N+]([O-])c1ccc(N2CCN(c3ccc(Cl)nn3)CC2)cc1NC1CC1	.	.	.	.	.	.	/	/
CCOc1ccc(C2C(C(C)=O)=C(O)C(=O)N2CCc2c[nH]c3ccccc23)cc1 (stereo unspecified)	.	.	22	.	.	.	29	.
COc1ccc(C(=O)/C=C/c2cn(CN3CCN(C)CC3)c3ccccc23)cc1	.	.	.	.	.	.	/	/
CC1CCCN(C(=O)CSc2nnc3ccccn23)C1 (stereo unspecified)	/	/	.	/	.	/	/	/
Cc1cc(C)c2nc(N3C(=O)C(O)=C(C(=O)c4ccco4)C3c3ccco3)sc2c1 (stereo unspecified)	/	/	32.3	/	.	/	31.0	.
O=C(Nc1nnc(-c2ccco2)o1)c1ccc(Cl)s1	/	/	18	/	.	/	.	.
O=c1[nH]c(CSc2nnc(Nc3ccccc3)s2)nc2ccccc12	.	.	28	/	.	/	18	.
COC/C=C/C1=CC2=CC(=O)C(C)(OC(=O)c3cnc4ccccc4n3)C(=O)C2=CN1Cc1ccccc1 (stereo unspecified)	/	/	23	/	.	/	.	15
COc1ccc(-n2nc(C(=O)O)cc2-c2ccccc2)cc1	/	/	26.2	/	.	/	24.4	.
Cn1nc(C(F)(F)F)c2cc(C(=O)Nc3ccc(C(F)(F)F)cc3)sc21	.	.	.	/	.	/	/	/
CCCCCCOc1ccc(/C(C)=N/NC2=NCCN2)cc1[N+](=O)[O-]	.	.	20	.	.	.	.	.
CCOC(=O)c1cc(-c2ccccc2)sc1NC(=O)CN1C(=O)NC(CC)(c2ccccc2)C1=O (stereo unspecified)	.	.	18	.	.	.	.	.
CCc1nnc(NC(=O)CSc2nnc3ncccn23)s1	.	.	.	.	.	.	/	/
CCn1c(CC(=O)Nc2ccc(F)cc2)nnc1SCC(=O)N1CCOCC1	/	/	.	/	.	/	/	/
CCN1CCN(Cc2ccc(NC(=O)c3cc(NC(=O)c4cncc(-c5cccs5)c4)cc(OC)c3)cc2C(F)(F)F)CC1	/	/	19.5	/	.	/	.	.
